Assay results taken from ChEMBL document CHEMBL5247671, “Design and Synthesis of Pyrazole-Based Macrocyclic Kinase Inhibitors Targeting BMPR2” (ACS Med Chem Lett, 2023).
Several values for one entry are separate records, joined by “and”; a condition that tells them apart may be missing. Equal entries are not always repeated.

Experiments:
[1] = molecular target: T1, Bone morphogenetic protein receptor type-2 (Homo sapiens) (UniProt Q13873); test: Binding affinity to BMPR2 (unknown origin) assessed as change in enthalpy by ITC assay
T1 sequence (whole entry): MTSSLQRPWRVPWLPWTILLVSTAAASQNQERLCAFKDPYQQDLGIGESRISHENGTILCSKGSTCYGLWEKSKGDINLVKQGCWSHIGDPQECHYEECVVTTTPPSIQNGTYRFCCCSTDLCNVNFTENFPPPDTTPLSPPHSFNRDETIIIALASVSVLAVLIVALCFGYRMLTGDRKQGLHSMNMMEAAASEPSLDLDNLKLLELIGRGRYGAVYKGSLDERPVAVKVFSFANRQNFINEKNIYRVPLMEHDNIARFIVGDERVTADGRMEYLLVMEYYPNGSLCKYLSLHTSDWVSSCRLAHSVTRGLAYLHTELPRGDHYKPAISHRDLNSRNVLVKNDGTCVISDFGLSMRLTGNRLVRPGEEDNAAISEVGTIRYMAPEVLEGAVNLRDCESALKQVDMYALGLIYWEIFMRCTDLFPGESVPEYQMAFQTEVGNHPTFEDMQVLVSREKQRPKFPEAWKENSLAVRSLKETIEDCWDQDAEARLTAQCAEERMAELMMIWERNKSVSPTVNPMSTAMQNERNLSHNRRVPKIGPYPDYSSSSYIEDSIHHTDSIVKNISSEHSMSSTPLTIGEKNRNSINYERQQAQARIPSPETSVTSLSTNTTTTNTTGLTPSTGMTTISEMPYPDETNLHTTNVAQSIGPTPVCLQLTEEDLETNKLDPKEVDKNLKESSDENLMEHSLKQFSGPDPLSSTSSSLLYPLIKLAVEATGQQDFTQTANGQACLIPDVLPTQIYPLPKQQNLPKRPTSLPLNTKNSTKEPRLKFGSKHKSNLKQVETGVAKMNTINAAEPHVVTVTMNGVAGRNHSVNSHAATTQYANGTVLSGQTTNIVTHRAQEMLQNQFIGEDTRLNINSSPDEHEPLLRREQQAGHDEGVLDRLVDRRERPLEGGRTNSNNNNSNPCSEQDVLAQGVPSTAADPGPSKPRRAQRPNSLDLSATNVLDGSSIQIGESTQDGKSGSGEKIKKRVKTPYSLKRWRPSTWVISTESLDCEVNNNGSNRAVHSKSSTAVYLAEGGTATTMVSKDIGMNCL
In short: (§1)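 Binding measured by isothermal titration calorimetry against the recombinant BMPR2 kinase domain. Thermodynamic binding parameters, including the dissociation constant, were derived from the titration data.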

[2] = molecular target: MAP/microtubule affinity-regulating kinase 3 (Homo sapiens) (UniProt P27448); test: Inhibition of recombinant MARK3 (unknown origin) at 10 uM by DSF assay relative to staurosporine
In short: (§2)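 Differential scanning fluorimetry on an in-house panel of 90 recombinant kinases. Stabilization is read as the shift in melting temperature (ΔTm) relative to ligand-free protein. Staurosporine served as the positive control, and binding was also compared against its ΔTm.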

[3] = molecular target: Serine/threonine-protein kinase 24 (Homo sapiens) (UniProt Q9Y6E0); test: Binding affinity to recombinant MST3 (unknown origin) assessed as change in melting temperature at 10 uM by DSF assay; in short: as §2
[4] = molecular target: T2, Tyrosine-protein kinase Mer (Homo sapiens) (UniProt Q12866); test: Binding affinity to recombinant MERTK (unknown origin) assessed as change in melting temperature at 10 uM by DSF assay; in short: as §2
T2 sequence (whole entry): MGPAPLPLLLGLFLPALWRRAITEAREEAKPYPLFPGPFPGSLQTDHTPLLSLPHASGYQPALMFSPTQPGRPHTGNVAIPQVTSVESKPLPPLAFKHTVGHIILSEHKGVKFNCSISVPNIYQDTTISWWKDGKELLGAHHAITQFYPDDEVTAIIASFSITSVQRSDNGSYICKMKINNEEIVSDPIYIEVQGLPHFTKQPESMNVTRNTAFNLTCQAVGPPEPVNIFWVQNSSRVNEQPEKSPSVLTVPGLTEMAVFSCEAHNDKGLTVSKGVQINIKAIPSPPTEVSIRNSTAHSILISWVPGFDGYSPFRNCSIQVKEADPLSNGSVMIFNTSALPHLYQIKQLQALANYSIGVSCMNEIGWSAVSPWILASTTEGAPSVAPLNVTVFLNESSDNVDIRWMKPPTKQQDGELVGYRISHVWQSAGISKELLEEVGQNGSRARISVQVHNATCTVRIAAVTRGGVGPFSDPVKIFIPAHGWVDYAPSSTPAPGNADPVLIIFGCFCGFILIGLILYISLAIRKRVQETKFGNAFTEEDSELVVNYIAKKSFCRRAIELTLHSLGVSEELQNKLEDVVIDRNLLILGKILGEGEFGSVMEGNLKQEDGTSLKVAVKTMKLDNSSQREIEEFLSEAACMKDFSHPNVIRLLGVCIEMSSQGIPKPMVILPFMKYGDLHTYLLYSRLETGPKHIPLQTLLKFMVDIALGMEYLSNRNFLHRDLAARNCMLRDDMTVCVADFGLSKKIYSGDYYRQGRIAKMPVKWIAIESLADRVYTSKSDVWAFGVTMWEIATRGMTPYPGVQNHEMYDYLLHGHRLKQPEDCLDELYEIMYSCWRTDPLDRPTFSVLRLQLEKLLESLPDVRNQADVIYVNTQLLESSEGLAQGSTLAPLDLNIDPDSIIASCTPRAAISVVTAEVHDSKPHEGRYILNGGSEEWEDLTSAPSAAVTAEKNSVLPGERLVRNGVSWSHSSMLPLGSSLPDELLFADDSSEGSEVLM

[5] = molecular target: T2, Tyrosine-protein kinase Mer (Homo sapiens); test: Inhibition of recombinant MERTK (unknown origin) at 10 uM by DSF assay relative to staurosporine; in short: as §2
[6] = molecular target: T1, Bone morphogenetic protein receptor type-2 (Homo sapiens); test: Binding affinity to BMPR2 (unknown origin) assessed as change in entropy by ITC assay; in short: as §1
[7] = molecular target: Cyclin-dependent kinase 2 (Homo sapiens) (UniProt P24941); test: Inhibition of recombinant CDK2 (unknown origin) at 10 uM by DSF assay relative to staurosporine; in short: as §2
[8] = molecular target: T1, Bone morphogenetic protein receptor type-2 (Homo sapiens); test: Binding affinity to recombinant BMPR2 (unknown origin) assessed as change in melting temperature at 10 uM by DSF assay; in short: as §2
[9] = molecular target: BMP-2-inducible protein kinase (Homo sapiens) (UniProt Q9NSY1); test: Binding affinity to recombinant BMP2K (unknown origin) assessed as change in melting temperature at 10 uM by DSF assay; in short: as §2
[10] = molecular target: Glycogen synthase kinase-3 beta (Homo sapiens, UniProt P49841); test: Inhibition of N-terminal NanoLuc-fused full length intact GSK3B (unknown origin) transfected in HEK293T cells incubated for 2 hrs in presence of tracer K8 by NanoBRET assay; assay type: cell-based
In short: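 Cellular target engagement by NanoBRET in intact cells expressing NanoLuc-fused GSK3A or GSK3B, with EC50 values derived from tracer displacement.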

[11] = molecular target: BMP-2-inducible protein kinase (Homo sapiens) (UniProt Q9NSY1); test: Inhibition of recombinant BMP2K (unknown origin) at 10 uM by DSF assay relative to staurosporine; in short: as §2

Sequence of BMP-2-inducible protein kinase (Homo sapiens) (Q9NSY1 whole entry, looked up, the tested form may be a part): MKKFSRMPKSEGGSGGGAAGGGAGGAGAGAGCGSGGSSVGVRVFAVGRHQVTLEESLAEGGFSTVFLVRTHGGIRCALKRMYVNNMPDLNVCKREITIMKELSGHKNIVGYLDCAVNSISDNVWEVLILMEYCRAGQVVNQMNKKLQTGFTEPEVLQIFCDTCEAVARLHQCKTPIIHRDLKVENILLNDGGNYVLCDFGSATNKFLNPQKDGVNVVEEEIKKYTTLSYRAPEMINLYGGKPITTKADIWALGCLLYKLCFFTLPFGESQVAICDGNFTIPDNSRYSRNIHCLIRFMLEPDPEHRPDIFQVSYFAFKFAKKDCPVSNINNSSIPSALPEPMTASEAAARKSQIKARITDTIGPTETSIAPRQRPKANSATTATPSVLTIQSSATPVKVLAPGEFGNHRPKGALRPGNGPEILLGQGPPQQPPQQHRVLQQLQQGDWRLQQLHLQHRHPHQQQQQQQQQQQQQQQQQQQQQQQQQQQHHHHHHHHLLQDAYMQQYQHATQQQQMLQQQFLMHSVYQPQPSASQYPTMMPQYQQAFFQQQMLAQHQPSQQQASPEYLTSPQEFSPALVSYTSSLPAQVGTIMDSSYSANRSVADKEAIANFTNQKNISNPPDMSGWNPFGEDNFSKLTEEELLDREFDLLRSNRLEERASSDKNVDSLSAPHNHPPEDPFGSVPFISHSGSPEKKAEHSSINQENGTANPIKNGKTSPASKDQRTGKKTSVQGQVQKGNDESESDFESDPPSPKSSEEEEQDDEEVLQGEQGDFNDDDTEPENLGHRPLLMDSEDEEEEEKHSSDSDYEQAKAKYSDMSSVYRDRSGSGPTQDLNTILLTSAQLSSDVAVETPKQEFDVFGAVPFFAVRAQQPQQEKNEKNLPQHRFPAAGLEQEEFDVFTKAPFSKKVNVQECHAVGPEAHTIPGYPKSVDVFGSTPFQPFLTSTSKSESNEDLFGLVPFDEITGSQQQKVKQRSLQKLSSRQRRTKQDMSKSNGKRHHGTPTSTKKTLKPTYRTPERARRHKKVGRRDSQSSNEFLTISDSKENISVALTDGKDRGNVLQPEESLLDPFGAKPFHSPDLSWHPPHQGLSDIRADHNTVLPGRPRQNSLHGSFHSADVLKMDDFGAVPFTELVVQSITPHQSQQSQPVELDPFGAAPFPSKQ
Sequence of MAP/microtubule affinity-regulating kinase 3 (Homo sapiens) (P27448 whole entry, looked up): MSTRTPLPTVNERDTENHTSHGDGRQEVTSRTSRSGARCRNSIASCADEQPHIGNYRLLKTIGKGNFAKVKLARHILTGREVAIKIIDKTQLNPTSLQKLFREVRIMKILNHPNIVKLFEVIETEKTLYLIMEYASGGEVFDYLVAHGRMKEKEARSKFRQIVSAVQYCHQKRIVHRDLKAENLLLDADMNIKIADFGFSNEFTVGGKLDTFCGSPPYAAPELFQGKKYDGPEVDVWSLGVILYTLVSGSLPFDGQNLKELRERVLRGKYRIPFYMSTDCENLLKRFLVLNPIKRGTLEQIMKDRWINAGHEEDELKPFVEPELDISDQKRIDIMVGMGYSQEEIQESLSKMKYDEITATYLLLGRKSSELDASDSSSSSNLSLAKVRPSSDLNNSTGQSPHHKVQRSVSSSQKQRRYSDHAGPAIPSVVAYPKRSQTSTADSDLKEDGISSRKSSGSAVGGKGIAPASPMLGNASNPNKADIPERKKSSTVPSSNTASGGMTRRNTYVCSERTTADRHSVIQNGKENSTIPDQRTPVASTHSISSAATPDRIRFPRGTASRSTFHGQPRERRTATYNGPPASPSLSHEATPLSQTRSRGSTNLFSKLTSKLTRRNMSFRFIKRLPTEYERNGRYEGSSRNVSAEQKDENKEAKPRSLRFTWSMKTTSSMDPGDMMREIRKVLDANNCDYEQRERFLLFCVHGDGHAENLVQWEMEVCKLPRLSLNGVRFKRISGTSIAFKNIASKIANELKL
Sequence of Glycogen synthase kinase-3 beta (P49841 whole entry, the tested form may be a part): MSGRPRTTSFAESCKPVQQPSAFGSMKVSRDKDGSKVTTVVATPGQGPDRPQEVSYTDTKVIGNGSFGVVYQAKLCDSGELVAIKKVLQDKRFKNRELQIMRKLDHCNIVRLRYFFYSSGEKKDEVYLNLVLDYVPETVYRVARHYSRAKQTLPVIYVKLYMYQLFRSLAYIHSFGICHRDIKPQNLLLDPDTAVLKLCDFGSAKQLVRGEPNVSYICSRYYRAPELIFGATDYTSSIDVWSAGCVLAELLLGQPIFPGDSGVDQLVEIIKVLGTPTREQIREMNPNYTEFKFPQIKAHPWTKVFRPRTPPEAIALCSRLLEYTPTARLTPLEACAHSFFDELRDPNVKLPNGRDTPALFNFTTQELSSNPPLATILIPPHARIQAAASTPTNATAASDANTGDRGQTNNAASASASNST
Sequence of Serine/threonine-protein kinase 24 (Homo sapiens) (Q9Y6E0 whole entry, looked up): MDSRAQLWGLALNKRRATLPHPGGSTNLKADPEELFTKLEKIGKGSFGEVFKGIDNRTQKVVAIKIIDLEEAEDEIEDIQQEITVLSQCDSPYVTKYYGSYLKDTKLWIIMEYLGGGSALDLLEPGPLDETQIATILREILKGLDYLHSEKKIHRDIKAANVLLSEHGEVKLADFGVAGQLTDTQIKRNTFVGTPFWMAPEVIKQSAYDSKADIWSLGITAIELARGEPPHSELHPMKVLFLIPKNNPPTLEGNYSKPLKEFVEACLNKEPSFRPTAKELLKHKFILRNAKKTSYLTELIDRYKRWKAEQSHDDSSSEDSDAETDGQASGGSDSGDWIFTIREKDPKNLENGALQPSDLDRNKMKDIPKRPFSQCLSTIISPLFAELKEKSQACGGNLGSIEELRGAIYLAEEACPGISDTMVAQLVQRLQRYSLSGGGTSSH

O=C1NCCc2ccc(cc2)Nc2nccc(n2)Nc2cc1[nH]n2
deltaH [1]: -8.41 kcal/mol | inhibition [2]: 22% | ΔTm [3]: 3.2 °C | ΔTm [4]: 3.2 °C | inhibition [5]: 48% | deltaS [6]: 3.7 cal/mol.K | inhibition [7]: 25% | ΔTm [8]: 5.8 °C | ΔTm [9]: 5.8 °C and 5.3 °C | IC50 [10]: 34 µM | inhibition [11]: 30%
